One data set has as its system Mus musculus. Nature of the data set: Liver toxicity in diet-induced obesity C57BL/6 mouse model at 100 mg/kg, po daily once after 10 weeks. Set-up: dose 100 mg/kg, route oral. It counts as organism-based. The settings on record: in vivo, 1680 h. In a few lines:
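Male C57BL/6 mice were fed a 60%-fat diet from 9 weeks of age until about 40 g, in groups of 6-10. They were dosed by oral gavage once daily in 2% HPMC + 0.2% DOSS, with 29 at 100 mg/kg and rosiglitazone at 5 mg/kg, alongside vehicle groups on lean and high-fat diet. Fed glucose was read at weeks 2, 4, 6, 8 and 10. Clinical chemistry and hematology were also measured. Analysis by ANOVA.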

The target in data set [1] is T1, Alpha-2A adrenergic receptor (Homo sapiens, UniProt P08913).
T1 sequence (P08913 whole entry): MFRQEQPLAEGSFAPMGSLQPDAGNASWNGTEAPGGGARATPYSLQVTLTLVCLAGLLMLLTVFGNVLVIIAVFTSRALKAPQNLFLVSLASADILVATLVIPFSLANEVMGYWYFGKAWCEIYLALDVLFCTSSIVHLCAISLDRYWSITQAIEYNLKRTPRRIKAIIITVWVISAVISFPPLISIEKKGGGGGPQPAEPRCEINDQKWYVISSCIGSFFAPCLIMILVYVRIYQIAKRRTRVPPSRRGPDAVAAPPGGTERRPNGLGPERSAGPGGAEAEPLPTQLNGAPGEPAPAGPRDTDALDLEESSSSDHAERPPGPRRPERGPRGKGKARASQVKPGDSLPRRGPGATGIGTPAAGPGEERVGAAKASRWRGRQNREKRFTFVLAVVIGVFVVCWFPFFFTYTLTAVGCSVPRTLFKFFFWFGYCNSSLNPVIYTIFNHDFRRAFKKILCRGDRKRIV
In words: Inhibition of adrenergic alpha2A receptor.

Broadly, the IC50 is the concentration needed to halve the response being measured. High values mean a need for much substance, low ones inhibition by little substance.

Regarding `O=C(Nc1ccccc1-c1cn2c(CN3CCNCC3)csc2n1)c1cnc2ccccc2n1`, in the data set with Mus musculus, the Activity entry is “Non-toxic”. This molecule registered an IC50 in data set [1] of 2830 nM.

(Values after ChEMBL document CHEMBL1140923, “Discovery of imidazo[1,2-b]thiazole derivatives as novel SIRT1 activators” (J Med Chem, 2009).)
